# Results gathered from unrelated publications.
# Compare with care: the assays were run in different laboratories.
# Target: Casein kinase I isoform gamma-1 (CSNK1G1, Homo sapiens, UniProt Q9HCP0)
Compound,assay,conditions,quantity,result
C#Cc1n[nH]c2c(-c3cn([C@@H](C)c4ccccc4)c(=O)[nH]c3=O)cc(F)cc12,"enzyme activity, inhibitor",0.1 µM,inhibition,6.6%
COc1cc(Nc2ncc(F)c(Nc3ccc4c(n3)NC(=O)C(C)(C)O4)n2)cc(OC)c1OC,"binding, competition with immobilised ligand",10 µM,inhibition,0%
O=c1[nH]c2ccccc2n1C1CCN(Cc2ccc(-c3[nH]c4cc5ncnc5cc4nc3-c3ccccc3)cc2)CC1,cell-free assay,0.5 µM,remaining signal,99.3%
Cn1cc(-c2cc(F)cc(N3CCn4c(cc5c4CCCC5)C3=O)c2CO)cc(Nc2ccc(N3CCN(C4COC4)CC3)cn2)c1=O,"enzyme activity, inhibitor",0.1 µM,inhibition,1%
N#CC1(c2ccccn2)CCN(Cc2cc(C(=O)O)c(=O)n3ccccc23)CC1,"cell-free assay, competition with immobilised ligand",1 µM,remaining binding,100%
Cn1cc(-c2cccc(N3CCc4c(sc5c4CC(C)(C)C5)C3=O)c2CO)cc(Nc2ccncn2)c1=O,"enzyme activity, inhibitor",1 µM,inhibition,5%
Cc1nn(C)cc1-c1nc2c(N3CCN(Cc4ccc(Cl)cc4)CC3)c(Cl)cnc2[nH]1,"binding, competition with immobilised ligand",1 µM,remaining binding,100%
Nc1ncc(-c2nc(N3CCOCC3)nc(N3CCOCC3)n2)c(C(F)F)n1,"binding, competition with immobilised ligand",10 µM,remaining binding,79%
C#Cc1n[nH]c2c(-c3cn(C(C)c4ccccn4)c(=O)[nH]c3=O)cc(F)cc12 (stereo not drawn),"enzyme activity, inhibitor",1 µM,inhibition,5.4%
Cn1cncc1[C@@](O)(COc1ccc(C#N)cc1-c1ccc(OC(F)(F)F)cc1)c1ccc(C#N)cc1,"cell-free assay, competition with immobilised ligand",1 µM,remaining binding,91%
COc1ncccc1-c1cnn2ccc(N3CCN(C(=O)OC(C)C)CC3)nc12,"binding, competition with immobilised ligand",1 µM,remaining binding,77%
CC(C)(C)c1cc(C=C(C#N)C#N)cc(Br)c1O,"enzyme activity, inhibitor",0.5 µM,remaining activity,106%
